Data: ChEMBL document CHEMBL4431333, “Synthesis, Antibacterial, and Anticancer Evaluation of Novel Spiramycin-Like Conjugates Containing C(5) Triazole Arm” (J Med Chem, 2016)
In brackets after ≈: the same amount, converted by molar mass. Activity calls are given as the source filed them. The rule behind the calls is not given here.

Experiments:
[1] = Octanol-water partition coefficient, log P of compound after 1 hr by UV-visible spectrophotometric analysis; type: physicochemical
HeLa = experiment: Cytotoxicity against human HeLa cells assessed as reduction in cell survival after 72 hrs by sulforhodamine B assay; type: functional, cell-based
KB = experiment: Cytotoxicity against human KB cells assessed as reduction in cell survival after 72 hrs by sulforhodamine B assay; type: functional, cell-based
MCF7 = experiment: Cytotoxicity against human MCF7 cells assessed as reduction in cell survival after 72 hrs by sulforhodamine B assay; type: functional, cell-based
HepG2 = experiment: Cytotoxicity against human HepG2 cells assessed as reduction in cell survival after 72 hrs by sulforhodamine B assay; type: functional, cell-based
NHDF = experiment: Cytotoxicity against HDF assessed as reduction in cell survival after 72 hrs by sulforhodamine B assay; type: cell-based, Homo sapiens
[2] = Solubility of compound in water; type: physicochemical
[3] = (§1) Selectivity index, ratio of IC50 for HDF to IC50 for human KB cells
Bacillus spizizenii = experiment: Antibacterial activity against Bacillus subtilis ATCC 6633 after 18 hrs by serial microdilution method; type: functional
Micrococcus luteus = experiment: Antibacterial activity against Micrococcus luteus ATCC 10240 after 18 hrs by serial microdilution method; type: functional
Staphylococcus aureus [4] = experiment: Antibacterial activity against methicillin-resistant Staphylococcus aureus isolate 1 after 18 hrs by serial microdilution method; type: functional
Procedure, shortened: (§2)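 Clinical MRSA isolates, confirmed by cefoxitin 30 μg disc diffusion (EUCAST) and PCR for mecA. MIC by EUCAST broth microdilution in Mueller–Hinton II broth. Compounds dissolved in DMSO and diluted in broth, tested at 0.064–64 μg mL−1. Final inoculum approximately 5 × 10^5 CFU mL−1. Read after 18 h at 35 ± 2 °C.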

[5] = system: Staphylococcus epidermidis; experiment: Antibacterial activity against Staphylococcus epidermidis ATCC 12228 after 18 hrs by serial microdilution method; type: functional
Streptococcus pneumoniae = experiment: Antibacterial activity against Streptococcus pneumoniae ATCC 49619 after 18 hrs by serial microdilution method; type: functional
Staphylococcus aureus [6] = experiment: Antibacterial activity against methicillin-resistant Staphylococcus aureus isolate 2 after 18 hrs by serial microdilution method; type: functional; procedure, shortened: as §2
[7] = system: Staphylococcus epidermidis; experiment: Antibacterial activity against Staphylococcus epidermidis ATCC 49134 after 18 hrs by serial microdilution method; type: functional
Homo sapiens [8] = species on record: Homo sapiens; experiment: (§3) Selectivity index, ratio of IC50 for HDF to IC50 for human HeLa cells
Homo sapiens [9] = species on record: Homo sapiens; experiment: as §1
Homo sapiens [10] = species on record: Homo sapiens; experiment: (§4) Selectivity index, ratio of IC50 for HDF to IC50 for human MCF7 cells
Homo sapiens [11] = species on record: Homo sapiens; experiment: (§5) Selectivity index, ratio of IC50 for HDF to IC50 for human HepG2 cells
[12] = as §3
[13] = as §4
[14] = as §5

SPIRAMYCIN [listing 1 of 2 here]
logP ([1]; 1 h): 0.58
IC50 (HeLa; hela): 34.4 µM
IC50 (KB; kb): 31.3 µM
IC50 (MCF7; mcf7): 33.1 µM
IC50 (HepG2; hepg2): 30.5 µM
IC50 (NHDF; nhdf): 31.1 µM
solubility ([2]; buffer): 4.5 mg/mL

CO/C1=C\CC(=O)O[C@H](C)C/C=C/C=C/[C@H](O[C@H]2CC[C@H](N(C)C)[C@@H](C)O2)[C@H](C)C[C@@H]2C[C@H](OCc3cn(C4CCCCC4)nn3)O[C@@H]12
solubility ([2]; buffer): Insoluble

CO/C1=C\CC(=O)O[C@H](C)C/C=C/C=C/[C@H](O[C@H]2CC[C@H](N(C)C)[C@@H](C)O2)[C@H](C)C[C@@H]2C[C@H](OCc3cn(C4CCCCCC4)nn3)O[C@@H]12
solubility ([2]; buffer): Insoluble

O=c1[nH]c(=O)n([C@H]2C[C@H](O)[C@@H](CO)O2)cc1F [FLOXURIDINE]
Ratio IC50 [3]: 1.5

CO/C1=C\CC(=O)O[C@H](C)C/C=C/C=C/[C@H](O[C@H]2CC[C@H](N(C)C)[C@@H](C)O2)[C@H](C)C[C@@H]2C[C@H](OCc3cn(CC4CCCCC4)nn3)O[C@@H]12
solubility ([2]; buffer): Insoluble

CO/C1=C\CC(=O)O[C@H](C)C/C=C/C=C/[C@H](O[C@H]2CC[C@H](N(C)C)[C@@H](C)O2)[C@H](C)C[C@@H]2C[C@H](OCc3cn([C@H]4C[C@H](n5cc(C)c(=O)[nH]c5=O)O[C@@H]4CO)nn3)O[C@@H]12
solubility ([2]; buffer): Insoluble

CO/C1=C\CC(=O)O[C@H](C)C/C=C/C=C/[C@H](O[C@H]2CC[C@H](N(C)C)[C@@H](C)O2)[C@H](C)C[C@@H]2C[C@H](OCc3ccc(F)cc3)O[C@@H]12
Activity (Bacillus spizizenii): inactive
Activity (Micrococcus luteus): inactive
Activity (Staphylococcus aureus [4]): inactive
Activity [5]: inactive
Activity (Streptococcus pneumoniae): inactive
solubility ([2]; buffer): Insoluble

CO/C1=C\CC(=O)O[C@H](C)C/C=C/C=C/[C@H](O[C@H]2CC[C@H](N(C)C)[C@@H](C)O2)[C@H](C)C[C@@H]2C[C@H](OCc3cn([C@H]4O[C@@H](CO)[C@@H](O)[C@@H](O)[C@@H]4O)nn3)O[C@@H]12
MIC (Bacillus spizizenii; ATCC 6633, 18 h): 85.2 µM (≈ 64 µg/mL)
MIC (Micrococcus luteus; ATCC 10240, 18 h): 85.2 µM (≈ 64 µg/mL)
MIC (Staphylococcus aureus [4]; isolate 1, 18 h): > 85.2 µM
MIC (Staphylococcus aureus [6]; isolate 2, 18 h): > 85.2 µM
MIC ([5]; ATCC 12228, 18 h): > 85.2 µM
MIC ([7]; ATCC 49134, 18 h): > 85.2 µM
MIC (Streptococcus pneumoniae; ATCC 49619, 18 h): 10.7 µM (≈ 8 µg/mL)

Nc1ccn([C@@H]2O[C@H](CO)[C@@H](O)[C@@H]2O)c(=O)n1 [CYTARABINE]
Ratio IC50 [3]: 1.23

SPIRAMYCIN [listing 2 of 2 here]
MIC (Bacillus spizizenii): 0.59 µM
MIC (Micrococcus luteus): 0.3 µM
MIC (Staphylococcus aureus [4]): 9.49 µM
MIC (Staphylococcus aureus [6]): 4.74 µM
MIC [5]: 2.37 µM
MIC [7]: 2.37 µM
MIC (Streptococcus pneumoniae): 0.3 µM
Ratio IC50 (Homo sapiens [8]): 0.9
Ratio IC50 (Homo sapiens [9]): 0.9
Ratio IC50 (Homo sapiens [10]): 0.94
Ratio IC50 (Homo sapiens [11]): 1.02

Cc1cn([C@H]2C[C@H](N=[N+]=[N-])[C@@H](CO)O2)c(=O)[nH]c1=O [ZIDOVUDINE]
IC50 (MCF7; Homo sapiens, MCF7, 72 h): 7.67 µM
Ratio IC50 [12]: 1.34
Ratio IC50 [3]: 1.48
Ratio IC50 [13]: 1.88

CO/C1=C\CC(=O)O[C@H](C)C/C=C/C=C/[C@H](O[C@H]2CC[C@H](N(C)C)[C@@H](C)O2)[C@H](C)C[C@@H]2C[C@H](OCc3cn(Cc4ccccc4)nn3)O[C@@H]12
solubility ([2]; buffer): Insoluble

O=c1[nH]cc(F)c(=O)[nH]1 [FLUOROURACIL]
IC50 (NHDF; Homo sapiens, NHDF, 72 h): 7.02 µM
Ratio IC50 [3]: 1.45

C=CCO[C@H]1C[C@H]2C[C@@H](C)[C@@H](O[C@H]3CC[C@H](N(C)C)[C@@H](C)O3)/C=C/C=C/C[C@@H](C)OC(=O)C/C=C(\OC)[C@@H]2O1
Activity (Bacillus spizizenii): inactive
Activity (Micrococcus luteus): inactive
Activity (Staphylococcus aureus [4]): inactive
Activity [5]: inactive
Activity (Streptococcus pneumoniae): inactive
solubility ([2]; buffer): Insoluble

CO/C1=C\CC(=O)O[C@H](C)C/C=C/C=C/[C@H](O[C@H]2CC[C@H](N(C)C)[C@@H](C)O2)[C@H](C)C[C@@H]2C[C@H](OCc3cn(CC4CCOCC4)nn3)O[C@@H]12
Activity (Bacillus spizizenii): inactive
Activity (Micrococcus luteus): inactive
Activity (Staphylococcus aureus [4]): inactive
Activity (Staphylococcus aureus [6]): inactive
Activity [5]: inactive
Activity [7]: inactive
Activity (Streptococcus pneumoniae): inactive
solubility ([2]; buffer): Insoluble

COC1=C\[C@@H](CC=O)C[C@@H](C)[C@@H](O[C@H]2CC[C@H](N(C)C)[C@@H](C)O2)/C=C/C=C/C[C@@H](C)OC(=O)\C=C\1
MIC (Bacillus spizizenii; ATCC 6633, 18 h): 16.3 µM (≈ 8 µg/mL)
MIC (Micrococcus luteus; ATCC 10240, 18 h): 8.17 µM (≈ 4 µg/mL)
MIC (Staphylococcus aureus [4]; isolate 1, 18 h): 32.7 µM (≈ 16 µg/mL)
MIC (Staphylococcus aureus [6]; isolate 2, 18 h): 32.7 µM (≈ 16 µg/mL)
MIC ([5]; ATCC 12228, 18 h): 16.3 µM (≈ 8 µg/mL)
MIC ([7]; ATCC 49134, 18 h): 16.3 µM (≈ 8 µg/mL)
MIC (Streptococcus pneumoniae; ATCC 49619, 18 h): 4.08 µM (≈ 2 µg/mL)
logP at 1 h [1]: 0.74
IC50 (HeLa; Homo sapiens, HeLa, 72 h): 127 µM
IC50 (KB; Homo sapiens, KB, 72 h): 133 µM
IC50 (MCF7; Homo sapiens, MCF7, 72 h): 131 µM
IC50 (HepG2; Homo sapiens, HepG2, 72 h): 135 µM
IC50 (NHDF; Homo sapiens, NHDF, 72 h): 139 µM
Ratio IC50 [12]: 1.1
Ratio IC50 [3]: 1.05
Ratio IC50 [13]: 1.07
Ratio IC50 [14]: 1.03
solubility ([2]; water, read-out: solubility): 0.7 mg/mL (≈ 1430 µM)

C#CCO[C@H]1C[C@H]2C[C@@H](C)[C@@H](O[C@H]3CC[C@H](N(C)C)[C@@H](C)O3)/C=C/C=C/C[C@@H](C)OC(=O)C/C=C(\OC)[C@@H]2O1
Activity (Bacillus spizizenii): inactive
Activity (Micrococcus luteus): inactive
Activity (Staphylococcus aureus [4]): inactive
Activity (Staphylococcus aureus [6]): inactive
Activity [5]: inactive
Activity [7]: inactive
Activity (Streptococcus pneumoniae): inactive
solubility ([2]; buffer): Insoluble

CO/C1=C\CC(=O)O[C@H](C)C/C=C/C=C/[C@H](O[C@H]2CC[C@H](N(C)C)[C@@H](C)O2)[C@H](C)C[C@@H]2C[C@H](OCc3cn([C@H]4O[C@@H](CO)[C@H](O)[C@@H](O)[C@@H]4O)nn3)O[C@@H]12
MIC (Bacillus spizizenii; ATCC 6633, 18 h): 85.2 µM (≈ 64 µg/mL)
MIC (Micrococcus luteus; ATCC 10240, 18 h): 85.2 µM (≈ 64 µg/mL)
MIC (Staphylococcus aureus [4]; isolate 1, 18 h): > 85.2 µM
MIC (Staphylococcus aureus [6]; isolate 2, 18 h): > 85.2 µM
MIC ([5]; ATCC 12228, 18 h): 85.2 µM (≈ 64 µg/mL)
MIC ([7]; ATCC 49134, 18 h): 85.2 µM (≈ 64 µg/mL)
MIC (Streptococcus pneumoniae; ATCC 49619, 18 h): 10.7 µM (≈ 8 µg/mL)
